{"data": "Measured values of several laboratories", "observed": "binding", "MET": "Hepatocyte growth factor receptor (MET, Homo sapiens, UniProt P08581)", "Tumor necrosis factor receptor superfamily member 9": "Tumor necrosis factor receptor superfamily member 9 (Homo sapiens, UniProt Q07011)", "USP7": "Ubiquitin carboxyl-terminal hydrolase 7 (USP7, Homo sapiens, UniProt Q93009)", "note": "Protocols differ between the studies behind these lines."}
{"Structure (SMILES)": "CC(c1ccccc1)n1cc(-c2ccccn2)c(=O)[nH]c1=O (stereo not shown)", "target": "MET", "Kd": "5010 nM"}
{"Structure (SMILES)": "CCCC[C@@H]1NC(=O)[C@H](Cc2ccc(O)cc2)NC(=O)[C@@H]2CCCN2C(=O)[C@H](CC(=O)O)NC(=O)[C@H](C)NC(=O)[C@H](Cc2ccccc2)NC(=O)[C@@H]2CSCCC(=O)N3CN(CN(C3)C(=O)CCSC[C@H](NC(C)=O)C(=O)N[C@@H](CC(C)(C)C)C(=O)N3CCC[C@H]3C(=O)N[C@@H](CCC(=O)O)C(=O)N[C@H](CCCCNC(=O)CCc3cn(CCOCCOCCOCCOCCOCCC(=O)N[C@H]4CSCCC(=O)N5CN6CN(C5)C(=O)CCSC[C@H](NC(=O)[C@@H](CC(=O)O)NC(=O)[C@H](Cc5cccc7ccccc57)NC(=O)[C@@H]5CCCN5C4=O)C(=O)N[C@@H](CCSC)C(=O)N[C@@H](CCCCNC(=N)N)C(=O)N[C@@H](CC(=O)O)C(=O)N[C@@H](Cc4c[nH]c5ccccc45)C(=O)N[C@@H](CO)C(=O)N[C@@H]([C@@H](C)O)C(=O)N4CCC[C@H]4C(=O)N4C[C@H](O)C[C@H]4C(=O)N[C@@H](Cc4c[nH]c5ccccc45)C(=O)N[C@H](C(N)=O)CSCCC6=O)nn3)C(=O)N3CCC[C@H]3C(=O)N[C@@H](Cc3ccc(O)cc3)C(=O)N2)C(=O)CCSCCNC1=O", "target": "Tumor necrosis factor receptor superfamily member 9", "technique": "SPR", "Kd": "30 nM"}
{"Structure (SMILES)": "CN1CN(c2ccccc2)C2(CCN(CCCC(=O)c3ccc(F)cc3)CC2)C1=O", "target": "D(2) dopamine receptor (Drd2, Rattus norvegicus, UniProt P61169)", "technique": "radioligand", "setting": "cell membranes", "Kd": "0.09 nM"}
{"Structure (SMILES)": "CC(C)C[C@H](NC(=O)[C@@H]1CCCN1C(=O)[C@H](Cc1ccccc1)NC(=O)[C@H](CCC(=O)O)NC(=O)[C@@H](N)CC(N)=O)C(=O)N[C@@H](CS)C(=O)N[C@@H](CO)C(=O)N[C@@H](CC(C)C)C(=O)N1CCC[C@H]1C(=O)N[C@@H](CCC(=O)O)C(=O)NCC(=O)O", "target": "USP7", "technique": "ITC", "pH": "pH 8", "Kd": "118000 nM"}
{"Structure (SMILES)": "CCCC[C@@H]1NC(=O)[C@H](Cc2ccc(O)cc2)NC(=O)[C@@H]2CCCN2C(=O)[C@H](CC(=O)O)NC(=O)[C@H](C)NC(=O)[C@H](Cc2ccccc2)NC(=O)[C@@H]2CSCCC(=O)N3CN(CN(C3)C(=O)CCSCCC(=O)N[C@@H](CC(C)(C)C)C(=O)N3CCC[C@H]3C(=O)N[C@@H](CCC(=O)O)C(=O)N[C@H](CCCCNC(=O)CCc3cn(CCOCCOCCOCCOCCOCCC(=O)N[C@H]4CSCCC(=O)N5CN6CN(C5)C(=O)CCSC[C@H](NC(=O)[C@@H](CC(=O)O)NC(=O)[C@H](Cc5cccc7ccccc57)NC(=O)[C@@H]5CCCN5C4=O)C(=O)N[C@@H](CCSC)C(=O)N[C@@H](CCCCNC(=N)N)C(=O)N[C@@H](CC(=O)O)C(=O)N[C@@H](Cc4c[nH]c5ccccc45)C(=O)N[C@@H](CO)C(=O)N[C@@H]([C@@H](C)O)C(=O)N4CCC[C@H]4C(=O)N4C[C@H](O)C[C@H]4C(=O)N[C@@H](Cc4c[nH]c5ccccc45)C(=O)N[C@H](C(N)=O)CSCCC6=O)nn3)C(=O)N3CCC[C@H]3C(=O)N[C@@H](Cc3ccc(O)cc3)C(=O)N2)C(=O)CCSCCNC1=O", "target": "Tumor necrosis factor receptor superfamily member 9", "technique": "SPR", "Kd": "49 nM"}
{"Structure (SMILES)": "Cc1n[nH]c2c(-c3cn(C(C)c4ccccc4)c(=O)[nH]c3=O)cccc12 (stereo not shown)", "target": "MET", "Kd": "200 nM"}
{"Structure (SMILES)": "CC[C@H](C)[C@H](NC(=O)[C@H](CC(C)C)NC(=O)CNC(=O)[C@@H](N)CCCCN)C(=O)N[C@@H](CC(=O)O)C(=O)N[C@@H](Cc1ccc(O)cc1)C(=O)N[C@@H](Cc1ccc(O)cc1)C(=O)N[C@@H](CC(C)C)C(=O)N[C@@H](CCSC)C(=O)N1CCC[C@H]1C(=O)N[C@@H](CO)C(=O)N[C@@H](CC(C)C)C(=O)N[C@@H](CO)C(=O)N[C@H](C(=O)N[C@H](C(=O)N[C@@H](CO)C(=O)N[C@@H](CCCNC(=N)N)C(=O)N[C@@H](CO)C(=O)NCC(=O)N[C@@H](CCCCN)C(=O)O)[C@@H](C)O)[C@@H](C)O", "target": "USP7", "technique": "ITC", "pH": "pH 8", "Kd": "25900 nM"}
{"Structure (SMILES)": "CCCCC/C=C\\C/C=C\\C/C=C\\C/C=C\\CCCC(=O)O", "target": "Nuclear receptor subfamily 4 group A member 2 (Homo sapiens, UniProt P43354)", "technique": "fluorescence", "Kd": "58000 nM"}
{"Structure (SMILES)": "CCCC[C@@H]1NC(=O)[C@H](Cc2ccc(O)cc2)NC(=O)[C@@H]2CCCN2C(=O)[C@H](CC(=O)O)NC(=O)[C@H](C)NC(=O)[C@H](Cc2ccccc2)NC(=O)[C@@H]2CSCCC(=O)N3CN(CN(C3)C(=O)CCSC[C@@H](C(=O)N[C@@H](C)C(N)=O)NC1=O)C(=O)CCSC[C@H](NC(=O)[C@H](C)NC(C)=O)C(=O)N[C@@H]([C@@H](C)CC)C(=O)N[C@@H](CCC(=O)O)C(=O)N[C@@H](CCC(=O)O)C(=O)N[C@H](CCCCNC(=O)CCc1cn(CCOCCOCCOCCOCCOCCC(=O)N[C@H]3CSCCC(=O)N4CN5CN(C4)C(=O)CCSC[C@H](NC(=O)[C@@H](CC(=O)O)NC(=O)[C@H](Cc4cccc6ccccc46)NC(=O)[C@@H]4CCCN4C3=O)C(=O)N[C@@H](CCSC)C(=O)N[C@@H](CCCCNC(=N)N)C(=O)N[C@@H](CC(=O)O)C(=O)N[C@@H](Cc3c[nH]c4ccccc34)C(=O)N[C@@H](CO)C(=O)N[C@@H]([C@@H](C)O)C(=O)N3CCC[C@H]3C(=O)N3C[C@H](O)C[C@H]3C(=O)N[C@@H](Cc3c[nH]c4ccccc34)C(=O)N[C@H](C(N)=O)CSCCC5=O)nn1)C(=O)N[C@@H](CCC(N)=O)C(=O)N[C@@H](Cc1ccc(O)cc1)C(=O)N2", "target": "Tumor necrosis factor receptor superfamily member 9", "technique": "SPR", "Kd": "43 nM"}
{"Structure (SMILES)": "CC(c1ccccc1Cl)n1cc(-c2cc(F)cc(F)c2)c(=O)[nH]c1=O (stereo not shown)", "target": "MET", "Kd": "39800 nM"}
